Results published in ChEMBL document CHEMBL4513216, “Probing the Open Global Health Chemical Diversity Library for Multistage-Active Starting Points for Next-Generation Antimalarials” (ACS Infect Dis, 2020).

Test: Toxicity liver stage against HepG2, at 10uM
Assay type: cell-based
Set-up: test concentration 10 uM, cell line HepG2-A16-CD81EGFP
Conditions: human, HepG2-A16-CD81EGFP cells; read-out: INHIBITION
Method in brief: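 Uninfected HepG2-A16-CD81EGFP cells, 3 × 10^3 per well, 1536-well, plated on prespotted compound at 10 μM final, parasite-free screening media added to match infected plates; puromycin 10 μM positive, DMSO 0.5% negative; run in parallel with 48 h PbLuc assay at 37 °C, 5% CO2; viability by CellTiter-Glo luminescence, normalized to controls.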

| Compound | cytotoxicity at 10 µM |
| --- | --- |
| Fc1ccc(C2CN(c3ncnc4nc[nH]c34)CCO2)cc1 (configuration not stated) | 13.1% |
| O=C1CC2(CCN(C(=O)c3ccncc3)CC2)Oc2c(Cl)cc(Cl)cc21 | 5.17% |
| CC(C)(C)n1ncc2c1NC(=O)CSC2c1ccc2c(c1)OCCO2 (configuration not stated) | -1.74% |
| O=C(C1CC1)N1CCN(c2ccc(-n3cncn3)nn2)CC1 | -4.83% |
| O=C([C@H]1CCCO1)N1Cc2nccn2CC(COc2cccnc2)C1 (some centres not stated) | 7.45% |
| O=C(C1CCOCC1)N1CCc2ncnc(-c3ccccc3)c2CC1 | -6.09% |
| O=C(Cc1ccccc1)N1CCn2cc(Cn3cncn3)nc2C1 | -137% |
| CCOc1ccc(NC(=O)c2cc3c([nH]c2=O)CCC3)cc1 | 6.5% |
| Cc1cccc(COC[C@]23COC[C@H]2CN(C(=O)c2ccsc2)C3)n1 | -7.85% |
| O=C(N[C@@H]1CN(Cc2cccs2)[C@@H]2CCCO[C@@H]21)C1CC1 | 3.63% |
| CN(C)c1ncc(-c2ccc(C(N)=O)cc2)c(C2CNCCO2)n1 (configuration not stated) | -1.42% |
| COC1CCCOC12CCN(C(=O)c1ccc3[nH]nnc3c1)CC2 (configuration not stated) | -3.97% |
| CNc1cc(C2CN(C(=O)c3ccn(C)n3)CCO2)nc(C)n1 (configuration not stated) | 12.6% |
| O=C(c1cncs1)N1CCCC1c1ccn[nH]1 (configuration not stated) | -11.9% |
| CCCC(=O)N1CCC(c2ncc3c(n2)CCNC3)CC1 | -23.1% |
| Cc1ncncc1C(=O)N1CCCC(c2[nH]ncc2S(C)(=O)=O)C1 (configuration not stated) | -4.41% |
| CC1CS(=O)(=O)CCN1Cc1ccccc1N(C)C (configuration not stated) | 5.29% |
| COc1ccccc1CC(NC(=O)N1CCC[C@@H]1CO)C(C)C (some centres not stated) | 3.34% |
| Cc1cscc1C(=O)Nc1cncnc1N(C)C | 0.137% |
| CN(C)C(=O)CN(C)C(=O)c1cccn1CCc1ccccc1 | 1.17% |
| CN(C)S(=O)(=O)c1ccc(=O)n(CC2CCCO2)c1 (configuration not stated) | -3.54% |

| Compound | cytotoxicity at 10 µM |
| --- | --- |
| Cc1ccc(C(=O)NCCS(=O)(=O)N2CCSCC2)n1C | -0.506% |
| CCN(CC)c1ccc(CNC(=O)c2ccc(=O)[nH]n2)cn1 | 4.16% |
| COCCCNC1CCCN(c2ccc(C)nn2)C1 (configuration not stated) | -9.9% |
| Cc1cc2n(n1)CC(CNC1CCN(C3CC3)CC1)CN2 (configuration not stated) | 4.16% |
| Cc1nc(CN2CCC(CNC(=O)Nc3ccccc3)CC2)oc1C | 3.54% |
| Cn1cc(-c2csc(N3CCN(c4nccs4)CC3)n2)cn1 | 6.23% |
| CCc1noc(CN2CCC(NC(=O)c3ccc(C)s3)CC2)n1 | -5.04% |
| COc1ccsc1C(=O)Nc1cc(CN2CCOCC2)ccc1C | -0.0813% |
| COc1ccc(F)cc1CSCC(=O)N(CCC#N)CCC#N | 0.0531% |
| Cc1ccc(O)c(C(=O)N2CCCC2c2nncn2CC(C)C)c1 (configuration not stated) | -3.27% |
| O=C1CCc2cc(OCCN3CCc4cncnc4C3)ccc2N1 | -7.2% |
| Cc1ccc(-n2ccnc2)c(C(=O)NCCCN(C)C)c1 | -152% |
| CC(C)Oc1ccc(-c2csc(Cn3ccc(=O)[nH]c3=O)n2)cc1 | 0.137% |
| NC(=O)NC(=O)CCSCc1cc(F)cc2cccnc12 | 1.88% |
| Cc1ccc(-c2n[nH]cc2CNCC2CCS(=O)(=O)C2)o1 (configuration not stated) | 12.4% |
| CN(CC(N)=O)C(=O)c1cnc(-c2ccc(Cl)s2)s1 | -5.02% |
| c1csc(N2CCN(c3nccn4cnnc34)CC2)n1 | -5.81% |
| CCc1noc(C(C)N(C)CC(=O)Nc2cccc(C)n2)n1 (configuration not stated) | 0.407% |
| Cc1n[nH]c(C2CN(C(=O)CCc3ccco3)CCO2)n1 (configuration not stated) | -1.95% |
| COCCOCC(=O)Nc1ccc(C)cc1F | -3.81% |
| Cc1ccc(CN2C[C@@H](C(=O)O)[C@H](c3cccnc3)C2)s1 | 4.17% |

| Compound | cytotoxicity at 10 µM |
| --- | --- |
| O=C(c1cccc(S(=O)(=O)NCCc2nccs2)c1)N1CCOCC1 | -4.19% |
| O=C1CN(C(=O)CC2C(=O)NCCN2CC2CCCCC2)CCN1 (configuration not stated) | -7.41% |
| CN(CCc1ncnn1-c1ccccc1Cl)C1CCS(=O)(=O)C1 (configuration not stated) | 9.53% |
| CCCC(C(=O)NC1CCN(S(C)(=O)=O)CC1)n1cccc1 (configuration not stated) | -3.71% |
| CC(C)CN1CC(C(=O)NCCc2c[nH]cn2)CC1=O (configuration not stated) | -3.62% |
| Cn1ccnc1SCCNC(=O)c1cc(S(N)(=O)=O)ccc1F | -3.45% |
| C[C@@H]1CN(C(=O)CCc2cnn(C)c2)C[C@@]1(O)C1CCC1 | -11.4% |
| CCC(C(=O)N(C)Cc1cc(COC)[nH]n1)n1cccn1 (configuration not stated) | -5.89% |
| COCCn1ccnc1C1CCN(C(=O)c2cccc(COC)n2)CC1 | 1.62% |
| N#CC1(C(=O)N2C[C@H](Nc3ncccn3)[C@@H](C3CC3)C2)CCOCC1 | 5.44% |
| CC(=O)N1CCN(c2cc(-n3cnc(C)c3C)nc(C)n2)CC1 | 0.727% |
| Cc1cccnc1[C@H](C)NC(=O)Cc1cc2c(cc1Cl)OCCO2 | -8.26% |
| CCCC1(CO)CCCN(c2ncccc2F)C1 (configuration not stated) | -6.83% |
| O=C(Cc1cccc(F)c1)NCCCNC(=O)c1cccc(O)c1 | 1.06% |
| Cc1ccc(-c2nnc(CN3CCCCC3Cn3cncn3)o2)cc1 (configuration not stated) | 3.84% |
| CCC1CN(C(=O)CN2CCN(c3nccc(OC)n3)CC2)CCO1 (configuration not stated) | -6.21% |
| CCc1nnc2n1CCN(Cc1csc(NC(C)=O)n1)C2 | -1.45% |
| COc1ccc(CNCC2CCN(c3ccccc3OC)C2)cc1O (configuration not stated) | -8.54% |
| Cc1cccc(-c2ccc(C(=O)NCC3CCCO3)c(=O)[nH]2)c1 (configuration not stated) | -7.36% |
| CCN1CCN(C(=O)COCc2cccc(OC)c2)CC1 | -11.5% |
| Cn1ncc2c(=O)[nH]c(CN3CCCC3c3cccc(F)c3)nc21 (configuration not stated) | -9.14% |

| Compound | cytotoxicity at 10 µM |
| --- | --- |
| Cc1cnn(CC2CCCN2C(=O)c2sccc2-n2cnnn2)c1 (configuration not stated) | -15% |
| CCCc1noc2ncc(C(=O)N3CCCC3c3cnn(C)c3)cc12 (configuration not stated) | -11.9% |
| Cc1ccc(NC2CCN(C(=O)COc3ccccc3)CC2)nn1 | -3.25% |
| Cc1ccc(NC2CCN(C(=O)COC3CCCC3)CC2)nn1 | 2.31% |
| O=C(NCc1ccccc1)NCC(O)c1cccc(F)c1 (configuration not stated) | -5.09% |
| CCN(Cc1nc2c(cnn2C)c(=O)[nH]1)Cc1ccccc1Cl | -22.7% |
| CSC(C)C(=O)NCc1ccc(-n2cncn2)nc1 (configuration not stated) | 3.28% |
| COc1ccc(CCC(=O)N2CCCC2Cn2cc(C)cn2)cc1F (configuration not stated) | 2.36% |
| COc1ccc(-c2cc(C3CCNCC3)nc(C)n2)cc1 | 10.2% |
| Cn1ncc2c1C(COCC1CC1)N(Cc1ccoc1)CC2 (configuration not stated) | 1.04% |
| O=S(=O)(C1CC1)N1CCO[C@H]2[C@@H](Oc3ncccc3F)CC[C@@H]21 | 1.67% |
| c1cncc(N2CCC3(CCCN(c4ccncc4)C3)CC2)c1 | 1.84% |
| Cc1ccc(O[C@@H]2C[C@H]3CN(C(=O)c4cnccn4)CCN3C2)cc1 | 1.12% |
| O=C(c1ccnnc1)N1CC[C@]2(C[C@H](Oc3ncccc3F)CO2)C1 | 3.42% |
| Cc1cccc(CN2CCC3(CCCN(C(=O)N4CCCC4)C3)C2=O)n1 (configuration not stated) | 8.76% |
| O=C(C1CCCO1)N1CCc2ncnc(NC3CCC3)c2CC1 (configuration not stated) | -5.16% |
| O=C1[C@@H]2CC[C@@H](CN(Cc3nnc(C4CC4)o3)C2)N1Cc1cscn1 | 9.57% |
| Cc1oc(C(C)C)cc1C(=O)N1C[C@@H]2CC[C@H]1CN(c1ncccn1)C2 | -126% |
| O=C(CCn1cc(Cl)cn1)N1C[C@H]2CC[C@@H](C1)N(Cc1ccccn1)C2 | 7.15% |
